Screening data (PubChem)
Mot1-301 SUMO = yeast Mot1-301 growth rescue at high temperature, primary screen, SUMOylation pathway inhibitor project, S. cerevisiae, ATP luminescence, 38.5C; S. cerevisiae Mot1-301 growth rescue; percent above DMSO median, 100 means doubled; growth rescue, % at 18.8 µM; 320,000 compounds, 1% hits; AID 2716, 2010;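 active = every valid replicate shows activation above 250% relative to neutral control wells; inactive = the rest, any valid replicate at or below 250%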;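 note: OY570 slx delta 5 strain wells were the positive control but not used for scaling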
ARFGAP1 inh = inhibitors of rat ARFGAP1 GAP activity, primary screen, biochemical, fluorescence polarization, GDP tracer | ADP-ribosylation factor GTPase-activating protein 1 (Rattus norvegicus), Q62848 | AID 651572, 2012 | Arfgap1-stimulated ARF1 GTP hydrolysis, GDP FP detection | inhibition, % at 16.5 µM | 360,000 compounds, 0.26% hits;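 active = inhibition above a per-plate limit, mean inhibition of low control wells plus 3 SD, cut at about 25% in these data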;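 note: 0% = DMSO wells with enzyme and 100% = wells lacking Arfgap1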
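Material: rat Arfgap1 catalytic domain, aa 1-136; also added: human ARF1(Δ1-17)-GTP substrate; compound dosing: one concentration, 16.5 µM, DMSO 1.26%; incubation: GTP hydrolysis reaction 2 h at 25 °C; measured by: Tracer-displacement fluorescence polarization with EDTA stop, 620/688 nm; evaluation: % inhibition from polarization; repeats: one replicate per compound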
A3G deaminase = APOBEC3G DNA deaminase inhibitors, primary screen, biochemical, fluorescence, single-stranded DNA substrate, uHTS; recombinant A3G, ssDNA deamination FAM/TAMRA fluorescence; inhibition, % at 20 µM; 330,000 compounds, 0.28% hits; AID 493012, 2011;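 active = inhibition of at least 40% at 20 µM, with no more than 30% in the related APOBEC3A deaminase screen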;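 note: plate controls were DMSO wells with A3G for no effect and wells lacking A3G enzyme for full effect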
A3A deaminase = APOBEC3A ssDNA deaminase inhibitors, primary screen, selectivity assay for APOBEC3G inhibitor project, biochemical, FAM/TAMRA oligo cleavage fluorescence | DNA dC->dU-editing enzyme APOBEC-3A (Homo sapiens), P31941 | 330,000 compounds, 0.41% hits | recombinant A3A, FAM/TAMRA ssDNA deamination fluorescence | inhibition, % at 20 µM;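 active = at least 40% inhibition at 20 µM here, with at most 30% in a related deaminase screen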;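 note: plate controls were A3A with DMSO for no effect and wells lacking A3A enzyme for full effect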
Target sequence (P31941 whole entry, looked up): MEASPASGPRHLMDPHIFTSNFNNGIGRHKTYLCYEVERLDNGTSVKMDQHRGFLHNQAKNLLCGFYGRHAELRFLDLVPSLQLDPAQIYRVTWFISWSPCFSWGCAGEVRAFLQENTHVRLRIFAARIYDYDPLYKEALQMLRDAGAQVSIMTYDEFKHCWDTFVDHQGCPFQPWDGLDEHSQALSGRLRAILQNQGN
C2C12 statin = suppressors of statin myotoxicity in C2C12 myotubes, primary screen, cell-based, single point, plate reader; C2C12 myotubes + simvastatin, ATP luminescence, 48 h; scaled: DMSO 0, geranylgeraniol control 100; rescue of ATP level, % at 7.49 µM; 330,000 compounds, 0.78% hits;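 active = mean ATP rescue above about 67%, or every replicate alone reaching that limit, limit read from the data, passing the limit was not always enough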;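 note: myotubes were challenged with 10 µM simvastatin during compound exposure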
ASAP1 GAP inh = inhibitors of human ASAP1 ArfGAP activity, primary screen, biochemical, fluorescence polarization. Arf-GAP with SH3 domain, ANK repeat and PH domain-containing protein 1 (Homo sapiens), …. ASAP1-stimulated ARF1 GTP hydrolysis, GDP FP detection. inhibition, % at 16.5 µM. 360,000 compounds, 0.19% hits; in the data active = inhibition above about 25%;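 note: 0% = vehicle with enzyme and substrate and 100% = no enzyme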
Target sequence (Q9ULH1 325-724 limits assumed): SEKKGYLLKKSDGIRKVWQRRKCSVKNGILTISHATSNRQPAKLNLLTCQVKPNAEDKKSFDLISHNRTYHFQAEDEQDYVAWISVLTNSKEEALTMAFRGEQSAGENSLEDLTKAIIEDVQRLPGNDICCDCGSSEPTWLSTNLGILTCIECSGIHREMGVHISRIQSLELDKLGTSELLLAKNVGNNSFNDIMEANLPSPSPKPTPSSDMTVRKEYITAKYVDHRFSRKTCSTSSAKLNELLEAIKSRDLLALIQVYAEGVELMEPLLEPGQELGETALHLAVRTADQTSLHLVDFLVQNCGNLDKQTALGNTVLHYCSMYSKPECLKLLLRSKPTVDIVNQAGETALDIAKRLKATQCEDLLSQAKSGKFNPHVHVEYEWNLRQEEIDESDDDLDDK
* marks the source's active call; other numbers are inactive results; nt = no result given. This is a sample that favours compounds with a hit; in the whole collection about 2.1% have one here.

SMILES | Mot1-301 SUMO | ARFGAP1 inh | A3G deaminase | A3A deaminase | C2C12 statin | ASAP1 GAP inh
Fc1ccc(C(c2nnnn2C2CCCC2)N2CCN(Cc3ccccc3)CC2)cc1 (stereo not given) | nt | 1 | nt | nt | 137* | -3
C[C@@H]1CN([C@H](C)CO)C(=O)c2cccc(NC(=O)C3CC3)c2O[C@@H]1CN(C)S(=O)(=O)c1cn(C)cn1 | nt | nt | nt | nt | -28 | nt
CS(=O)(=O)N1[C@@H]2Cn3c(ccc(-c4cccc(F)c4)c3=O)[C@H]1[C@@H](C(=O)N1CCOCC1)[C@@H]2CO | nt | nt | nt | nt | 1 | nt
Cc1ccc(N=C2NC(=O)CS2)cc1 | -1 | 21 | -5 | -3 | nt | -5
CCCC#Cc1cnc2c(c1)C(=O)N([C@@H](C)CO)C[C@@H](C)[C@H](CN(C)C(=O)c1cnccn1)O2 | nt | nt | nt | nt | 12 | nt
O=C(C[C@H]1C[C@@H]2c3cc(NS(=O)(=O)c4ccc(F)cc4)ccc3O[C@@H]2[C@H](CO)O1)NCc1cc(F)ccc1F | nt | nt | nt | nt | 6 | nt
Nc1nn(S(=O)(=O)c2cccc3nsnc23)cc1-c1ccc(Br)cc1 | -7 | -5 | -9 | -4 | 95* | 21
O=C(c1cc2cc(Cl)cc(Cl)c2oc1=O)N1CCOCC1 | 23 | -6 | 1 | 0 | 115* | -2
COC(=O)c1ccc(NC(=O)CSc2n[nH]c(-c3ccncc3)n2)cc1 | 451 | 7 | -7 | -2 | 77* | 14
Cc1ccc(-c2ccc3c(c2)O[C@@H](CN(C)Cc2ccncc2)[C@H](C)CN([C@H](C)CO)S3(=O)=O)cc1 | nt | nt | nt | nt | -85 | nt
CO[C@H]1CN(C)C(=O)c2ccc(NS(=O)(=O)c3c(C)noc3C)cc2OC[C@@H](C)NC[C@@H]1C | nt | nt | nt | nt | -9 | nt
C[C@@H]1CN([C@@H](C)CO)C(=O)Cc2cc(N(C)C)ccc2O[C@H]1CN(C)Cc1ccc(C(F)(F)F)cc1 | nt | nt | nt | nt | 97* | nt
COc1ccccc1NC(=O)Nc1nc(CC(=O)Nc2ccc(OC)c(OC)c2)cs1 | -5 | -6 | -11 | -2 | -12 | 2
CCOc1c(Br)cc(C(N)=O)cc1OC | -11 | 10 | -1 | -2 | 2 | -4
O=C(Nc1ccc2c(c1)OCO2)c1ccc2nc[nH]c2c1 | 17 | 2 | 11 | -2 | 86* | 1
Cc1ccc(-c2nnn(CC(=O)N(c3ccc(F)cc3)C(C(=O)NC(C)(C)C)c3ccco3)n2)o1 (stereo not given) | nt | -5 | -9 | -2 | 83* | -10
COc1cccc(C(=O)Nc2ccc3c(c2)OC[C@@H](C)N(C)C[C@H](C)[C@H](OC)CN(C)C3=O)c1 | nt | nt | nt | nt | -4 | nt
CCN1CCN(c2nc3sc4c(c3c3ncnn23)CC(C)CC4)CC1 (stereo not given) | 3 | 8 | -8 | -7 | 126* | 16
CN1CCCC1CCNc1ccc2sc3ccccc3c(=O)c2c1 (stereo not given) | 473 | 14 | -14 | -5 | 16 | 3
COC(=O)C1=C(C)N(Cc2cccc(C(F)(F)F)c2)C(=NCc2cc(OC)c(OC)c(OC)c2)NC1c1ccc(Cl)cc1 (stereo not given) | nt | -5 | nt | nt | nt | -6
COCC(=O)Nc1ccc2c(c1)[C@@H]1C[C@H](CC(=O)NCCc3ccccc3)O[C@H](CO)[C@@H]1O2 | nt | nt | nt | nt | -1 | nt
COc1cccc(NC(=O)c2cccc(OC)c2OC)c1 | 1 | 4 | -1 | 1 | 116* | 2
CCC(=O)N1C[C@H]2[C@@H](c3ccccc31)[C@@H](CO)N2C(=O)Nc1ccccc1 | nt | nt | nt | nt | -15 | nt
CC1CCN(S(=O)(=O)c2ccc3ccccc3c2)CC1 | 32 | 8 | -2 | 0 | 153* | 1
O=C(CC(=O)NCc1cccnc1)NCc1cccnc1 | -1 | 2 | -8 | -6 | 111* | 17
SMILES | Mot1-301 SUMO | ARFGAP1 inh | A3G deaminase | A3A deaminase | C2C12 statin | ASAP1 GAP inh
Cc1ccccc1NC(=O)c1onc2c1CCCC2 | -23 | 2 | -2 | -2 | 140* | 13
CSc1ccccc1NC(=O)CSc1nnc(CNC(=O)c2ccccc2F)n1C | 308* | -1 | -3 | 1 | 11 | -4
O=C(NC1CC1)c1sc2cc([N+](=O)[O-])ccc2c1Cl | 69 | -2 | -4 | -2 | nt | 5
COc1cc(/C=C/C(=O)/C=C(O)/C=C/c2ccc(O)c(OC)c2)ccc1O | 16 | 12 | -10 | -4 | 140* | 9
COc1ccc(C2(CNC(=O)CCC(=O)O)CCCC2)cc1 | 4 | -19 | -5 | -4 | 86* | -2
C[C@H]1CN([C@@H](C)CO)C(=O)c2cc(C#CCN(C)C)cnc2O[C@@H]1CN(C)S(=O)(=O)c1ccccc1 | nt | nt | nt | nt | -14 | nt
COc1cc2c(cc1OC)C(c1ccccc1)N(C(=O)CCl)CC2 (stereo not given) | 35 | -7 | -3 | -1 | 168* | 8
CC(=O)N1CCN(CCN(CC2C(C)C=C(C)CC2C)C(C)=O)CC1 (stereo not given) | 5 | 4 | -5 | -1 | -9 | -4
Cc1cccc(CSCc2ccc(C(=O)NCC3CCCO3)o2)c1 (stereo not given) | 315* | 1 | 0 | -1 | nt | 3
O=C(Nc1ccccc1)N1CCCCN2[C@H](C1)[C@H](c1ccc(Br)cc1)[C@@H]2CO | nt | nt | nt | nt | 95* | nt
O=C(NC(=S)Nc1ccc(F)c(Cl)c1)C1CC1 | 20 | -10 | -5 | 0 | nt | -5
COc1ccc(S(=O)(=O)N(CCCN2CCOCC2)Cc2ccc(OC)c(OC)c2)cc1 | 42 | 3 | 0 | 0 | 94* | -14
O=C(CN1C(=O)CCC1=O)Nc1ccc2c3c(cccc13)CC2 | -11 | 11 | -8 | -4 | 92* | -3
COc1ccc([N+](=O)[O-])cc1N(CC(=O)N1CCCC1)S(C)(=O)=O | 355* | 6 | -4 | 0 | nt | 1
COC(=O)NC(=S)Nc1ccc(Oc2ccc(Cl)cc2Cl)c(Cl)c1 | 13 | 17 | 5 | 3 | 126* | 15
Cc1ccc(-n2cnc(=O)c3cccnc32)cc1 | -22 | -8 | -5 | -3 | nt | 8
Cc1ccc(S(=O)(=O)CCC(=O)Nc2cccc(Cl)c2)cc1 | -3 | 9 | -6 | -3 | 108* | 0
